In PMC9547662 (Investigational new drugs, 2018):

What was measured:
[1] = system: ARE/Nrf2 transcriptional activity; test: ARE/NRF2 luciferase reporter assay in ARE/HepG2/Luciferase reporter cells; format: cell-based; conditions: 24 hours; for IC50: read-out: IC50 in HepG2 ARE/NRF2 reporter assay, 200μM t-BHQ, compounds 20nM to 10μM
Method in brief: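 HepG2 ARE-luciferase reporter cells (7,000/well) cultured 24 h before test compound; t-BHQ added 30 min later; 24 h at […]; one-step luciferase reagent, luminescence read. Screen: 5μM, 200 or 500μM t-BHQ, two independent runs, Z-scores normalized to mean of compound-treated wells. Dose-response: […] serial dilutions 20nM–10μM plus 200μM t-BHQ; 0.5% DMSO control; percent of DMSO control.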

[2] = system: NRF2 nuclear translocation; test: NRF2 nuclear translocation high-content screen in HepG2 cells; format: cell-based; conditions: 0.625-10μM compound + 200μM t-BHQ, 2 hours
MM.1S cells [3] = test: Detection of mitochondrial superoxide; format: cell-based, human; conditions: 24 hours; for mitochondrial superoxide induction (rank among six drug candidates): 0.6, 1.25, 2.5 and 5μM
MM.1S cells [4] = test: MTS assay of cell growth in MM.1S cells; format: cell-based, human
U266 cells [5] = test: Detection of mitochondrial superoxide; format: cell-based, human; conditions: 24 hours
[6] = system: NRF2 nuclear translocation; test: NRF2 nuclear translocation assay in MM.1S cells; format: cell-based, human; conditions: 2 hours, no t-BHQ
Method in brief: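 MM.1S cells (300,000/well) exposed 2 h to test compound, DMSO or 2 mM N-acetyl-L-cysteine; fixed 4% PFA 30 min, permeabilized/blocked (2% BSA, 0.1% Triton X-100) 30 min; stained with Hoechst 33342 (4ug/mL) and NRF2-Alexa Fluor 488 antibody (1:1000); high-content imaging and image analysis; NRF2 inhibition expressed as Z-scores.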

U266 cells [7] = test: Viability by DAPI staining; format: cell-based, human; conditions: 5μM, 24 hours
Method in brief: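 Over 24 hours, U266 cells (RPMI 1640, 10% heat-inactivated FBS, 1% L-glutamine, penicillin-streptomycin; 5% CO2, 37°C) were treated with test compound at 5μM, alone or with 200μM pyocyanin. Vehicle was the negative control and 200μM pyocyanin the positive control. Cells were stained with DAPI, and viability was scored by flow cytometry as percentage DAPI-negative. Mean and SEM are reported.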

U266 cells [8] = test: MTS assay of cell growth in U266 cells; format: cell-based, human; conditions: 5μM single agent, 24, 48 and 72 hours

Row | Compound | IC50 [1] [µM] | effect on nuclear translocation of NRF2 (ratio of cytoplasmic to nuclear NRF2) [2] | mitochondrial superoxide induction (rank among six drug candidates) (MM.1S cells [3]) | other results
1 | Cc1ccc(NC(=O)c2cccc(C(C)(C)C#N)c2)cc1Nc1ccc2ncn(C)c(=O)c2c1 [AZ-628] | 1 | affected nuclear translocation of NRF2 | followed by AZ-628 | cell growth (MM.1S cells [4]; 2.5μM and 5μM, 48 hours): significant inhibition of cell growth
2 | C=CCc1cccc(/C=N/NC(=O)CN2CCN(Cc3ccccc3)CC2)c1O [PAC-1] | 2.7 |  |  | 
3 | O=C1NCCc2[nH]c(-c3ccncc3)cc21 [PHA-767491] | 2.41 | affected nuclear translocation of NRF2 | most potent superoxide inducer | cell growth (MM.1S cells [4]; 2.5μM and 5μM, 48 hours): significant inhibition of cell growth
4 | Cc1ccc(C(=O)Cn2c3c(sc2=N)CCCC3)cc1 [Pifithrin-α, pifithrin-α] | 0.16 |  |  | 
5 | Cn1c2cccc(=O)c-2nc2ccccc21 [Pyocyanin, pyocyanin] |  |  |  | mitochondrial superoxide induction (MM.1S cells [3]; serial dilutions 0 to 300μM): efficient and dose-dependent induction of mitochondrial superoxide; mitochondrial superoxide induction (U266 cells [5]; serial dilutions 0 to 300μM): efficient and dose-dependent induction of mitochondrial superoxide
6 | N#C/C(=C(/N)Sc1ccc(N)cc1)c1ccccc1C(F)(F)F [SL-327] | 0.31 | affected nuclear translocation of NRF2 | followed by AZ-628 and SL-327 | effect on nuclear translocation of NRF2 [6]: anticipated inhibitory effect on nuclear translocation of NRF2
7 | CC(C)(C)c1cc(O)ccc1O [t-BHQ, tert-butylhydroquinone] |  |  |  | induction of NRF2 transcriptional activity ([1]; 200μM or 500μM t-BHQ, HepG2 cells): robust induction of NRF2 transcriptional activity
8 | brusatol |  |  |  | mitochondrial superoxide levels (U266 cells [5]; 5μM): increased superoxide levels; viability (percentage of DAPI-negative viable cells) (U266 cells [7]): decreased viability; cell growth (MM.1S cells [4]; 5μM single agent, 24, 48 and 72 hours): efficiently suppressed growth; cell growth (U266 cells [8]): efficiently suppressed growth
9 | vitamin B12 | 0.62 |  |  | 
